Compound activity from PubChem.
GASC-1 inh = inhibitors of human GASC-1 (JMJD2C) demethylase; GST-JMJD2C(1-420) H3K9me3 demethylation, DELFIA europium; inhibition, % at 2.35 µM; 330,000 tested, 0.069% active;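 active = more than half of a compound's replicate wells show inhibition beyond 50%, single wells judged on their own value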;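 note: signal counts dimethyl H3K9 product captured on neutravidin plate; 0% = median of DMSO wells and 100% = 0.3 times that DMSO median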
NR3A LBD binder = NR3A (human) ligand-binding domain modulation | Tm shift relative to glycine control, % at 25 µM | AID 1259313 | 340,000 tested, 2.5% active | NR3A LBD differential scanning fluorimetry, Tm shift; 0% = protein alone, 100% = glycine-bound protein;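 active = melting temperature shift of at least 10% of the positive control shift, at one fixed dose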
Rtt109 HAT inh = blocks Candida albicans Rtt109/Vps75 acetyltransferase activity. inhibition, % at 34.9 µM. Q5AAJ8. 330,000 tested, 0.16% active. purified Rtt109/Vps75, ThioGlo CoA-SH fluorescence, 4 h;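 active = inhibition of at least 50% in every replicate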
Target sequence (Q5AAJ8 whole entry, looked up): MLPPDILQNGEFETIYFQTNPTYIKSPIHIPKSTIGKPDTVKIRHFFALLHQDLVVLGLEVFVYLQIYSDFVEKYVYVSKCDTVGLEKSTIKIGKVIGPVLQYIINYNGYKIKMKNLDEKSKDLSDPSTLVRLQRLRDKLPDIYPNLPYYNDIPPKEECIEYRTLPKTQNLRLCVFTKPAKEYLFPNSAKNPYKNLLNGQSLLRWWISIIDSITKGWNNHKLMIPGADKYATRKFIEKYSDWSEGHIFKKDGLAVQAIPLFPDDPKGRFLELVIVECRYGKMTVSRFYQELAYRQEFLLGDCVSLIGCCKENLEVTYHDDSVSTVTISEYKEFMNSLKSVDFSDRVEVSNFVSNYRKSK
T cell modulator = modulates CD8 T cell binding to vesicles. 330,000 tested, 0.068% active. response (vesicle binding), % at 7 µM. AID 2052. 2C CD8+ T cell-vesicle binding, flow cytometry; hits give low values;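 active = response, share of CD8 T cells binding vesicles, and their 90th percentile fluorescence all below set limits, cut at about 80% in these data, passing the limit was not always enough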;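 note: values below 100% mean blocked vesicle binding to the CD8+ T cells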
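Assay system – 2C mouse CD8+ T cells · Also added – QL9-loaded Drosophila micro-vesicles · Timing – Cell–vesicle co-incubation 1.5 h at 37 °C, staining 20 min on ice · Signal – flow cytometry of vesicle-bound cells · Measure – percent CD8+ FL2 mean versus row control · Controls – Peptide-free naked vesicles (low) and QL9 vesicles with 0.7% DMSO vehicle (high)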
Starred values were filed as active, the others as inactive; i = inactive; . = no result given. Shown are actives, neighbours in structure and some others; about 2.8% of the full set was active somewhere.

SMILES | GASC-1 inh | NR3A LBD binder | Rtt109 HAT inh | T cell modulator
Cc1ccc(NC(=O)CSc2nnc(NC(=O)C3CC3)s2)cc1C | -4.3 | 20.7* | -9.3 | 312.0
O=C(NCc1cccc2[nH]ccc12)C1CCC(=O)N(CCc2ccc(Cl)cc2)C1 (stereo unspecified) | 5.8 | 11.1* | 2.9 | 407.9
COc1ccc(-c2cn[nH]c2-c2ccc(OCc3ccccc3)cc2O)cc1 | -9.8 | 12.1* | 1.6 | 129.6
OC1(c2cccc(C(F)(F)F)c2)CCN(Cc2nnnn2Cc2ccccc2)CC1 | 36.2 | -25.1 | -1.9 | 251.4
S=C1NCN(Cc2ccco2)CN1 | 8.1 | 2.0 | 3.3 | 395.7
COC(=O)c1cccc(NC(=O)c2cccc([N+](=O)[O-])c2)c1 | 2.0 | 0.7 | 10.3 | 388.3
C=CC[C@@H](CC(=O)N[C@H](CO)Cc1ccccc1)C(=O)N[C@H](COC(=O)[C@@H](CC=C)CC(=O)OC(C)(C)C)Cc1ccccc1 | . | -0.6 | -0.2 | 260.6
N#CCC(=O)Nc1ccc(C(=O)NNC(=S)NC2CCCCC2)cc1 | 5.6 | 29.2* | . | 429.7
CC(C)(C)C(=O)Nc1cc(NC(=O)C(C)(C)C)cc(C(=O)NNC(=O)c2ccncc2)c1 | 12.4 | -0.6 | 1.7 | 240.2
O=S(=O)(c1ccc(NC(=S)NCCC(c2ccccc2)c2ccccc2)cc1)N1CCOCC1 | 4.9 | 16.5* | 20.9 | 439.5
Cc1ccc(-n2[nH]c(C)c(/C=N/Nc3ccc([N+](=O)[O-])cc3[N+](=O)[O-])c2=O)cc1C | 9.0 | 19.8* | 1.9 | 0.0
CCc1cccc(CC)c1NC(=O)NC1CCCCC1 | -1.1 | 12.7* | -5.6 | 207.5
CCOC(=O)Cc1csc(NC(=O)NC2(C(F)(F)F)Oc3cc(Cl)c(Cl)cc3O2)n1 | 0.0 | 10.7* | -5.6 | 57.8
CCCCCCCCCCOC(=O)Cn1c(COc2ccc(Cl)cc2)[n+](C)c2ccccc21 | 29.7 | 20.7* | -3.9 | 238.7
Cc1noc(C)c1S(=O)(=O)N1CCC(C(=O)NCCc2ccc(S(N)(=O)=O)cc2)CC1 | -7.4 | 11.0* | 4.3 | 506.1
CCOc1ccc(NC(=O)c2ccc(NC(=O)c3ccc(NC(N)=O)cc3)cc2)cc1 | 9.2 | 26.8* | . | 381.5
COc1ccccc1NS(=O)(=O)c1cc(NC(=O)c2cccs2)ccc1N1CCCC1 | 5.0 | 8.5 | 12.4 | 181.6
CC(=O)c1c2c3c(cccc3n(C)c1=O)C(=O)c1ccccc1-2 | -4.3 | -1.2 | . | 129.2
CCCCS(=O)(=O)/C=C\C=C/S(=O)(=O)CCCC | 2.0 | -2.5 | 149.0* | 101.3
O=C(Nc1cc(C(F)(F)F)ccc1F)C1CCCCC1 | -10.3 | -1.2 | -4.8 | 544.3
O=[N+]([O-])c1ccc(-c2nnc(S)n2-c2ccccc2)cc1 | -6.3 | . | . | 364.1
Cc1ccc(-n2ncc3c(N4CCCC4)ncnc32)c(C)c1 | -1.7 | -3.7 | -2.0 | 338.0
CCc1nnc(NC(=O)c2oc3ccccc3c2COC(C)C)s1 | -4.1 | 1.1 | 8.7 | 706.5
CN(CCCNC(=O)c1cn(C)c2ccc(S(=O)(=O)N(C)C)cc2c1=O)c1ccccc1 | 5.4 | 18.2* | -5.6 | 37.3
O=C(O)c1cc(NC(=O)c2ccc3c(c2)C(=O)N(Cc2ccccc2)C3=O)cc(C(=O)O)c1 | -0.8 | 14.1* | -2.8 | 231.1
SMILES | GASC-1 inh | NR3A LBD binder | Rtt109 HAT inh | T cell modulator
Cn1c(=O)c2nc(SCc3ccccc3)n(C)c2n(C)c1=O | . | 2.0 | 5.0 | .
S=C(NCCC(c1ccccc1)c1ccccc1)Nc1ccc(Cl)cc1 | 5.1 | 14.7* | -13.0 | 256.5
O=C(N/N=C/c1ccc(Br)s1)c1c[nH]c2ccccc12 | 0.0 | 25.1* | 22.3 | 337.3
CCOc1ccc(-c2nnc3ccc(SCC(=O)Nc4nc5ccccc5s4)nn23)cc1 | -6.5 | 4.9 | -24.1 | 458.2
Cc1ccc2cc3c(=O)n(C)cc(C=O)c3nc2c1 | . | 1.5 | -7.1 | .
O=C(CSCc1c(F)cccc1Cl)NCc1cccnc1 | 6.8 | 11.5* | 0.0 | i
COc1ccc(COC(=O)N/N=C/c2cccs2)cc1 | 1.7 | 31.9* | 0.0 | 445.3
